Usually inhibition stands for the drop in the measured response relative to a control, in per cent.

SMILES strings stand for the structures. In brackets after ≈: the same amount, converted by molar mass.

The subject of experiment [1] is N9. Description: Antiinflammatory activity in LPS/IFN-gamma-stimulated mouse N9 cells assessed as inhibition of TNFalpha formation at 30 uM pretreated 1 hr before LPS/IFNgamma challenge measured after 24 hrs by enzyme immunoassay.
The subject of experiment [2] is RAW264.7. Briefly: Antiinflammatory activity in LPS-stimulated mouse RAW264.7 cells assessed as inhibition of TNFalpha formation at 30 uM pretreated 1 hr before LPS challenge measured after 24 hrs by enzyme immunoassay. The class given is functional. The essentials:
(§1)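 RAW 264.7 cells, 2 × 10⁵ per well in DMEM with 5% FCS and penicillin/streptomycin, adhered overnight. Pretreated 1 h at 37 °C with drug (0.5% DMSO vehicle; dexamethasone reference), then LPS (E. coli 0111:B4) 1 μg/mL for 24 h. TNF-α in the collected medium, stored at −70 °C, quantified by EIA kit.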

The nature of experiment [3]: Cytotoxicity against mouse 212 cells after 6 days by MTT assay. To be noted: 144 h, read-out: ED50 (the source's name). The class given is functional. Put shortly:
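Ha-ras-transformed NIH/3T3 line (212), kept in MEM alpha with 10% calf serum and antibiotics. Assay medium had 10 mM HEPES pH 7.3. (1–3) × 10³ cells seeded, attached 6 h, then exposed to a range of drug concentrations for 6 days at 37 °C. MTT 4 h, DMSO solubilisation, A550.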
(In general: Tetrazolium dyes change colour on reduction, which living cells bring about.)

Experiment [4] relates to RAW264.7. Description: Antiinflammatory activity in LPS-stimulated mouse RAW264.7 cells assessed as inhibition of TNFalpha formation at 10 uM pretreated 1 hr before LPS challenge measured after 24 hrs by enzyme immunoassay. The class given is functional. The essentials:
as §1

Experiment [5] relates to N9. Description: Antiinflammatory activity in LPS/IFN-gamma-stimulated mouse N9 cells assessed as inhibition of TNFalpha formation at 10 uM pretreated 1 hr before LPS/IFNgamma challenge measured after 24 hrs by enzyme immunoassay.
The test system of a further experiment is SiHa. Briefly: Cytotoxicity against human SiHa cells after 6 days by MTT assay. To be noted: 144 h, read-out: ED50 (the source's name). Type of experiment: functional. The essentials:
(§2)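 Cells grown in DMEM with 10% FBS, 2 mM glutamine and penicillin/streptomycin. (1–3) × 10³ cells seeded per well, attached 6 h, then given fresh medium with 10 mM HEPES pH 7.3 and a range of drug concentrations at 37 °C, CO₂, for 6 days. MTT (1 mg/mL in PBS) added for 4 h, formazan dissolved in DMSO, absorbance read at 550 nm.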

The subject of the next experiment is HT-3. Description: Cytotoxicity against human HT3 cells after 6 days by MTT assay. The class given is functional. To be noted: HT-3, 144 h, read-out: ED50 (the source's name). Put shortly:
as §2

The test system of the next experiment is T-24. Description: Cytotoxicity against human T24 cells after 6 days by MTT assay. Type of experiment: functional. To be noted: T-24, 144 h, read-out: ED50 (the source's name). Put shortly:
as §2

The nature of experiment [6]: Cytotoxicity against human PLC/PRF/5 cells after 6 days by MTT assay. Type of experiment: functional. To be noted: PLC-PRF-5, 144 h, read-out: ED50 (the source's name). The essentials: as §2
For the next experiment, the system named is Ca-Ski. Briefly: Cytotoxicity against human CaSki cells after 6 days by MTT assay. Type of experiment: functional. To be noted: 144 h, read-out: ED50 (the source's name). The essentials:
as §2

For the compound `CC(=O)c1ccc(O)c(O)c1`, the inhibition at 30 µM is -21.5% in the experiment on N9 [1] and -29.2% in the experiment with RAW264.7 [2].
Turning to `CO[C@@H]1[C@@H](O)[C@H](O[C@H]2CC[C@@]3(C)C(=CC[C@@H]4C(=O)O[C@@H]5CO[C@]6(C)OC=C(CC[C@@H]43)[C@H]56)C2)O[C@H](C)[C@H]1O[C@H]1C[C@H](OC)[C@@H](O[C@H]2C[C@H](OC)[C@H](O)[C@@H](C)O2)[C@H](C)O1`, the EC50 in experiment [3] was determined as 0.96 µg/mL (≈ 1.19 µM). For the same compound, the inhibition at 30 µM was determined as 30.9% in the experiment on N9 [1] and 33.7% with RAW264.7 [2].
In the case of `CO[C@@H]1[C@@H](O)[C@H](O[C@H]2CC[C@@]3(C)C(=CC[C@@H]4C(=O)O[C@@H]5CO[C@]6(C)OC=C(CC[C@@H]43)[C@H]56)C2)O[C@H](C)[C@H]1O`, the inhibition at 10 µM was 29.5% with RAW264.7 [4] and 3.2% in the experiment with N9 [5].
For `COc1cc(C(C)=O)ccc1O` [APOCYNIN], the inhibition at 30 µM is -22.6% with N9 [1] and -19.8% with RAW264.7 [2].
On to `CO[C@@H]1[C@@H](O)[C@H](O[C@H]2CC[C@@]3(C)C(=CC[C@@H]4C(=O)O[C@@H]5CO[C@]6(C)OC(=O)/C(=C/C[C@@H]43)[C@H]56)C2)O[C@H](C)[C@H]1O[C@H]1C[C@H](OC)[C@@H](O[C@H]2C[C@H](OC)[C@H](O)[C@@H](C)O2)[C@H](C)O1` [ATRATOGLAUCOSIDE B], for which the EC50 (in experiment [3]; in the experiment on SiHa; in the experiment on HT-3; in the experiment with T-24; in experiment [6]; with Ca-Ski) was greater than 4 µg/mL each time.
With `C[C@@H]1C[C@H]2[C@@H]3CCC4=CC(=O)C=C[C@]4(C)[C@@]3(F)[C@@H](O)C[C@]2(C)[C@@]1(O)C(=O)CO` [DEXAMETHASONE], the figures for the inhibition at 10 µM in the experiment with RAW264.7 [4] and in the experiment on N9 [5] were 49.9% and 82%, respectively.

For the origin of these results see ChEMBL document CHEMBL1150836, “Bioactive constituents of the roots of Cynanchum atratum” (2001).
